Published values pooled from the literature.
Protocols differ between the studies behind these lines. pEC50, pIC50: −log10 of the molar value.
Organism: Plasmodium falciparum
Observed: parasite growth

| SMILES | technique | strain | time | notes | quantity | value |
| --- | --- | --- | --- | --- | --- | --- |
| CCCCN(CCCC)C(=N)CC(O)c1cc2c(F)cc(F)cc2c2cc(C(F)(F)F)ccc12 (stereo not shown) | ELISA | 3D7 | 72 h | blood stage | pIC50 | 5.95 |
| COc1cc(/C=C2\CC/C(=C\c3ccc(O)c(OC)c3)C2=O)ccc1O | – | K1 | – | drug-resistant strain, blood stage | pEC50 | 5.83 |
| N=C(N)N/N=C/c1c(Cl)cccc1Cl | – | DD2 | – | drug-resistant strain, blood stage | pIC50 | 5.88 |
| COc1cc(/C=C2\CCC/C(=C\c3ccc(O)c(OC)c3)C2=O)ccc1O | – | K1 | – | drug-resistant strain, blood stage | pEC50 | 5.89 |
| CCCCCCCCNC(C)C(O)c1ccc(SC(C)C)cc1 (stereo not shown) | – | DD2 | – | drug-resistant strain, blood stage | pIC50 | 7.20 |
| N=C(CC(O)c1cc2c(F)cc(F)cc2c2cc(C(F)(F)F)ccc12)N1CCC(F)(F)CC1 (stereo not shown) | ELISA | 3D7 | 72 h | blood stage | pIC50 | 7.84 |
| CO[C@H]1/C=C/O[C@@]2(C)Oc3c(C)c(O)c4c(O)c(c(/C=N/N5CCN(C)CC5)c(O)c4c3C2=O)NC(=O)/C(C)=C\C=C\[C@H](C)[C@H](O)[C@@H](C)[C@@H](O)[C@@H](C)[C@H](OC(C)=O)[C@@H]1C | – | K1 | – | drug-resistant strain, blood stage | pIC50 | 7.48 |
| N=C(CC(O)c1cc2c(F)cc(F)cc2c2cc(C(F)(F)F)ccc12)Nc1ccc(Br)c(F)c1 (stereo not shown) | ELISA | 3D7 | 72 h | blood stage | pIC50 | 8.28 |
| COc1cc(/C=C/C(=O)C(=Cc2cccc(O)c2)C(=O)/C=C/c2ccc(O)c(OC)c2)ccc1O | – | K1 | – | drug-resistant strain, blood stage | pEC50 | 4.96 |
| CCN1CCN(Cc2ccc(Nc3nc4ccc(Oc5ccnc(NC(=O)C6CCN(C)CC6)c5)cc4n3C)cc2C(F)(F)F)CC1 | flow cytometry | DD2 | 72 h | blood stage | pIC50 | 7.25 |
| COc1cc(/C=C/C(=O)C(=Cc2ccc([N+](=O)[O-])cc2)C(=O)/C=C/c2ccc(O)c(OC)c2)ccc1O | – | K1 | – | drug-resistant strain, blood stage | pEC50 | 5.04 |
| CO[C@H]1C[C@H](O[C@@H]2/C(C)=C/C[C@@H]3C[C@@H](C[C@]4(CC[C@H](C)[C@@H](C5CCCCC5)O4)O3)OC(=O)[C@@H]3C=C(C)/C(=N/O)[C@H]4OC/C(=C\C=C\[C@@H]2C)[C@]43O)O[C@@H](C)[C@@H]1O | – | DD2 | – | drug-resistant strain, blood stage | pIC50 | 6.75 |
| COc1cc(/C=C/C(=O)/C=C/c2ccc(O)c(OC)c2)ccc1O | – | K1 | – | drug-resistant strain, blood stage | pEC50 | 5.60 |
| N=C(CC(O)c1cc2c(F)cc(F)cc2c2cc(C(F)(F)F)ccc12)Nc1ccc(N2CCC(F)(F)CC2)cc1 (stereo not shown) | ELISA | 3D7 DD2 | – | blood stage | pIC50 | ~7.49 |
| CCN(CC)CCCC(C)Nc1ccnc2cc(Cl)ccc12 (stereo not shown) | – | K1 | – | drug-resistant strain | pIC50 | 7.04 |
| N=C(CC(O)c1cc2c(F)cc(F)cc2c2cc(C(F)(F)F)ccc12)Nc1ccc(-c2ccc(F)cc2)cc1 (stereo not shown) | ELISA | 3D7 | 72 h | blood stage | pIC50 | 8.09 |
| CCN(CC)CCCC(C)Nc1ccnc2cc(Cl)ccc12 (stereo not shown) | – | K1 | – | drug-resistant strain, blood stage | pEC50 | 6.28 |
| C[C@@H]1CC[C@H]2[C@@H](C)C(=O)O[C@@H]3O[C@@]4(C)CC[C@@H]1[C@]32OO4 | SYBR Green | 3D7 | – | blood stage | pIC50 | 7.71 |
| N=C(CC(O)c1cc2c(F)cc(F)cc2c2cc(C(F)(F)F)ccc12)Nc1cc(F)c(F)c(F)c1 (stereo not shown) | ELISA | 3D7 | 72 h | blood stage | pIC50 | 8.06 |
